≈ marks a conversion by molar mass, not a printed value.
Tests used:
Bacillus subtilis = assay: Antibacterial activity against Bacillus subtilis was determined; assay type: functional
[1] = molecular target: DNA polymerase III PolC-type (Bacillus subtilis (strain 168), UniProt P13267); assay: Inhibitory activity against DNA polymerase IIIC from Bacillus subtilis was determined
How it was run: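 Homogeneous recombinant B. subtilis pol IIIC, 0.025-0.06 units, added to buffered Mg²⁺/DTT/glycerol mix with dATP, dCTP, dTTP, [³H]dTTP and activated calf thymus DNA, no dGTP ("truncated" assay). Compound serial dilutions in DMSO added before enzyme. 10 min at 30 °C, TCA-pyrophosphate stop, acid-precipitated DNA filtered and scintillation counted. Apparent Ki read directly; duplicates.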

Enterococcus faecalis [2] = assay: Antibacterial activity against Enterococcus faecalis was determined; assay type: functional
How it was run: (§1)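 MIC by broth microdilution. Log-phase cultures in Luria broth, seeded at (3-7) × 10⁵ CFU/mL stocks. Compound from DMSO stock, 2-fold serial dilutions giving five concentrations from 20 to 1.25 µg/mL, final 1% DMSO, with untreated and DMSO controls. Duplicate assays, 37 °C for 16 to 24 h, growth read as OD 600 nm. MIC is the averaged lowest concentration preventing growth.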

Enterococcus faecium = assay: Antibacterial activity against Enterococcus faecium was determined; assay type: functional, enterococcus fecium
How it was run: (§2)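 Broth microdilution MIC. Log-phase cultures grown in Luria broth; wells seeded from stocks at (3-7) × 10⁵ CFU/mL. DMSO stocks diluted 2-fold to five concentrations, 20 to 1.25 µg/mL, plus untreated control; 1% DMSO final in all wells. Duplicate assays, 37 °C for 16 to 24 h, growth read as OD600. MIC taken as lowest concentration preventing growth, averaged.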

Escherichia coli = assay: Antibacterial activity against Escherichia coli was determined; assay type: functional; how it was run: as §2
Staphylococcus aureus [3] = assay: Antibacterial activity against Staphylococcus aureus was determined; assay type: functional
Staphylococcus aureus [4] = assay: Antibacterial activity against Staphylococcus aureus(smith) was determined; assay type: functional
Staphylococcus aureus [5] = assay: Antibacterial activity against methicillin-resistant strain of Staphylococcus aureus(MRSA B42876) was determined; assay type: functional; how it was run: as §1
Enterococcus faecalis [6] = assay: Antibacterial activity against vancomycin-resistant strain of Enterococcus faecalis(VRE) was determined; assay type: functional; how it was run: as §1

Sequence of DNA polymerase III PolC-type (P13267 whole entry, the tested form may be a part): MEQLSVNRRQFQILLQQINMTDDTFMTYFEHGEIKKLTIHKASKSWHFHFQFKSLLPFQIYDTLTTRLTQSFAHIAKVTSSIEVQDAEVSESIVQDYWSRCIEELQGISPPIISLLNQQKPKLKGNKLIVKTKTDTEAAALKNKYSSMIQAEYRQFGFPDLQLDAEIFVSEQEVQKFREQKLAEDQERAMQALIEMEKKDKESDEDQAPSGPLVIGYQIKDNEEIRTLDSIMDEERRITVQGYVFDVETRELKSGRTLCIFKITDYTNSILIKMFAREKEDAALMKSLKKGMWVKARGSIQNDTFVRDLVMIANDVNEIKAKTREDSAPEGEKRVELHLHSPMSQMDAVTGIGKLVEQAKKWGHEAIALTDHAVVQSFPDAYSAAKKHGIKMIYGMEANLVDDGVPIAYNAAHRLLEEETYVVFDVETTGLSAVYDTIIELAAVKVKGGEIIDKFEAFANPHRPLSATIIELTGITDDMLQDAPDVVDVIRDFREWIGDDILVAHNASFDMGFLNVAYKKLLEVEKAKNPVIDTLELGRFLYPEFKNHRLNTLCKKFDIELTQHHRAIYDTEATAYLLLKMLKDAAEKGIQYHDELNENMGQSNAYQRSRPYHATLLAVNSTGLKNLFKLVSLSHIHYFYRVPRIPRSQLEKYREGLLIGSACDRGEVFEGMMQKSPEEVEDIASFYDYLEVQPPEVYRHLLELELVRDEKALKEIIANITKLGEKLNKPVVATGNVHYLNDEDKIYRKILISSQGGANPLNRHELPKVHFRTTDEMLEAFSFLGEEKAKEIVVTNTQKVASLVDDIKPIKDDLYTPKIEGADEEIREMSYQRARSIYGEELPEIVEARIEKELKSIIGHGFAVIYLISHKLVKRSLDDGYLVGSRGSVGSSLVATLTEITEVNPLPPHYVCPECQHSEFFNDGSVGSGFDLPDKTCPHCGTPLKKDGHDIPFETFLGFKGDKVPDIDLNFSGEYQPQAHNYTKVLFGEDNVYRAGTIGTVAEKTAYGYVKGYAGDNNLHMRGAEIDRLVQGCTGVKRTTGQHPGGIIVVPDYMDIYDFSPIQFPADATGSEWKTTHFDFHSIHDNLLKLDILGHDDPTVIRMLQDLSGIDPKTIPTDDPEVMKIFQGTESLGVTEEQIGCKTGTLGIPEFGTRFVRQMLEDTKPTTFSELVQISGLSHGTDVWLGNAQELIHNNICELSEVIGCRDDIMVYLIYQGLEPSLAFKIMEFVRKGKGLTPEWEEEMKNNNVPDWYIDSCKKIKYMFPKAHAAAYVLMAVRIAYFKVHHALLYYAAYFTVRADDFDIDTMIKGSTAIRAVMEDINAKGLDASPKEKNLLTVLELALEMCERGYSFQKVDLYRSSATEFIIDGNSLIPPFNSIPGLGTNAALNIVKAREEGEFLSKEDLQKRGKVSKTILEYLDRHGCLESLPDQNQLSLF

SMILES | MIC (Bacillus subtilis) | Ki [1] | MIC (Enterococcus faecalis [2]) | MIC (Enterococcus faecium) | MIC (Escherichia coli) | MIC (Staphylococcus aureus [3]) | MIC (Staphylococcus aureus [4]) | MIC (Staphylococcus aureus [5]) | MIC (Enterococcus faecalis [6])
COCCCCn1c(=O)cc(Nc2ccc(C)c(CCl)c2)[nH]c1=O | 5 mg/L (≈ 14.2 µM) | 0.04 µM | > 20 mg/L | > 20 mg/L | > 20 mg/L | 20 mg/L (≈ 56.8 µM) | 20 mg/L (≈ 56.8 µM) | 20 mg/L (≈ 56.8 µM) | –
COCCCCn1c(=O)cc(Nc2ccc(C)c(I)c2)[nH]c1=O | 5 mg/L (≈ 11.6 µM) | 0.31 µM | 10 mg/L (≈ 23.3 µM) | 10 mg/L (≈ 23.3 µM) | > 20 mg/L | 10 mg/L (≈ 23.3 µM) | 5 mg/L (≈ 11.6 µM) | 5 mg/L (≈ 11.6 µM) | 5 mg/L (≈ 11.6 µM)
CCc1cc(Nc2cc(=O)n(CCCCN3CCCCC3)c(=O)[nH]2)ccc1C | 10 mg/L (≈ 26 µM) | 0.028 µM | 20 mg/L (≈ 52 µM) | 20 mg/L (≈ 52 µM) | > 20 mg/L | 20 mg/L (≈ 52 µM) | 40 mg/L (≈ 104 µM) | 40 mg/L (≈ 104 µM) | 10 mg/L (≈ 26 µM)
COCCCCn1c(=O)cc(Nc2ccc(C)c(Cl)c2)[nH]c1=O | < 1.25 mg/L | 0.042 µM | 5 mg/L (≈ 14.8 µM) | 5 mg/L (≈ 14.8 µM) | > 20 mg/L | 10 mg/L (≈ 29.6 µM) | 5 mg/L (≈ 14.8 µM) | > 20 mg/L | 5 mg/L (≈ 14.8 µM)
C=Cc1cc(Nc2cc(=O)n(CCCCOC)c(=O)[nH]2)ccc1C | < 1.25 mg/L | 0.56 µM | 10 mg/L (≈ 30.4 µM) | 5 mg/L (≈ 15.2 µM) | > 20 mg/L | 5 mg/L (≈ 15.2 µM) | 5 mg/L (≈ 15.2 µM) | 10 mg/L (≈ 30.4 µM) | 10 mg/L (≈ 30.4 µM)
CCc1cc(Nc2cc(=O)n(CCCCN3CCN(Cc4ccccc4)CC3)c(=O)[nH]2)ccc1C | 20 mg/L (≈ 42 µM) | 0.022 µM | 10 mg/L (≈ 21 µM) | 10 mg/L (≈ 21 µM) | > 20 mg/L | 20 mg/L (≈ 42 µM) | 10 mg/L (≈ 21 µM) | 10 mg/L (≈ 21 µM) | 5 mg/L (≈ 10.5 µM)
COCCCCn1c(=O)cc(Nc2ccc(C)c(C(C)Cl)c2)[nH]c1=O (stereo unspecified) | > 20 mg/L | 6.47 µM | > 20 mg/L | > 20 mg/L | > 20 mg/L | > 20 mg/L | > 20 mg/L | – | –
CCc1cc(Nc2cc(=O)n(CCCCN3CCN(c4ncccn4)CC3)c(=O)[nH]2)ccc1C | – | – | 5 mg/L (≈ 10.8 µM) | 5 mg/L (≈ 10.8 µM) | > 20 mg/L | – | 10 mg/L (≈ 21.6 µM) | 10 mg/L (≈ 21.6 µM) | 5 mg/L (≈ 10.8 µM)
CCc1cc(Nc2cc(=O)n(CCCCN3CCOCC3)c(=O)[nH]2)ccc1C | – | – | – | – | > 20 mg/L | – | – | – | –
CCc1cc(Nc2cc(=O)n(CCCCN3CCNCC3)c(=O)[nH]2)ccc1C.Cl.Cl | 20 mg/L | 0.03 µM | > 20 mg/L | > 20 mg/L | > 20 mg/L | > 20 mg/L | > 20 mg/L | – | –
CN[C@H](CC(C)C)C(=O)N[C@H]1C(=O)N[C@@H](CC(N)=O)C(=O)N[C@H]2C(=O)N[C@H]3C(=O)N[C@H](C(=O)N[C@H](C(=O)O)c4cc(O)cc(O)c4-c4cc3ccc4O)[C@H](O)c3ccc(c(Cl)c3)Oc3cc2cc(c3O[C@@H]2O[C@H](CO)[C@@H](O)[C@H](O)[C@H]2O[C@H]2C[C@](C)(N)[C@H](O)[C@H](C)O2)Oc2ccc(cc2Cl)[C@H]1O [VANCOMYCIN] | – | – | – | – | > 20 mg/L | – | – | – | > 20 mg/L
COCCCCn1c(=O)cc(Nc2ccc(C)c(C(C)=O)c2)[nH]c1=O | > 20 mg/L | 3.26 µM | > 20 mg/L | > 20 mg/L | > 20 mg/L | > 20 mg/L | > 20 mg/L | – | –
COCCCCn1c(=O)cc(Nc2ccc(C)c(CC#N)c2)[nH]c1=O | 20 mg/L (≈ 58.4 µM) | 1.02 µM | > 20 mg/L | 20 mg/L (≈ 58.4 µM) | > 20 mg/L | > 20 mg/L | 20 mg/L (≈ 58.4 µM) | – | –
COCCCCn1c(=O)cc(Nc2ccc(C)c(C(C)O)c2)[nH]c1=O (stereo unspecified) | > 20 mg/L | 2.1 µM | > 20 mg/L | > 20 mg/L | > 20 mg/L | > 20 mg/L | > 20 mg/L | – | –
CCc1cc(Nc2cc(=O)n(CCCCN3CCN(c4ccc(F)cc4)CC3)c(=O)[nH]2)ccc1C | – | – | 10 mg/L (≈ 20.9 µM) | 5 mg/L (≈ 10.4 µM) | > 20 mg/L | 10 mg/L (≈ 20.9 µM) | – | 20 mg/L (≈ 41.7 µM) | 5 mg/L (≈ 10.4 µM)
CCc1cc(Nc2cc(=O)n(CCCCN3CCN(C(=O)c4ccco4)CC3)c(=O)[nH]2)ccc1C | – | – | 5 mg/L (≈ 10.4 µM) | 10 mg/L (≈ 20.9 µM) | > 20 mg/L | – | 5 mg/L (≈ 10.4 µM) | 20 mg/L (≈ 41.7 µM) | 10 mg/L (≈ 20.9 µM)
CCc1cc(Nc2cc(=O)n(CCCCN3CCC(O)(c4ccc(Cl)c(C(F)(F)F)c4)CC3)c(=O)[nH]2)ccc1C | – | – | – | 2.5 mg/L (≈ 4.32 µM) | > 20 mg/L | – | – | – | 2.5 mg/L (≈ 4.32 µM)
COCCCCn1c(=O)cc(Nc2ccc(C)c(CSC#N)c2)[nH]c1=O | > 20 mg/L | 0.06 µM | > 20 mg/L | > 20 mg/L | > 20 mg/L | > 20 mg/L | > 20 mg/L | – | –
CCOC(=O)CC1CN(CCCCn2c(=O)cc(Nc3ccc(C)c(CC)c3)[nH]c2=O)CCO1 (stereo unspecified) | 5 mg/L (≈ 10.6 µM) | 0.026 µM | > 20 mg/L | 10 mg/L (≈ 21.2 µM) | > 20 mg/L | 20 mg/L (≈ 42.3 µM) | 20 mg/L (≈ 42.3 µM) | 20 mg/L (≈ 42.3 µM) | –
COCCCCn1c(=O)cc(Nc2ccc(C)c(CO)c2)[nH]c1=O | > 20 mg/L | 20 µM | > 20 mg/L | > 20 mg/L | > 20 mg/L | > 20 mg/L | > 20 mg/L | – | –
O=C(O)c1cn(C2CC2)c2cc(N3CCNCC3)c(F)cc2c1=O [CIPROFLOXACIN] | – | – | – | – | 0.313 mg/L (≈ 0.945 µM) | – | – | – | 20 mg/L (≈ 60.4 µM)
CCc1cc(Nc2cc(=O)n(CCCCN3CCC(O)(c4ccc(Cl)cc4)CC3)c(=O)[nH]2)ccc1C | – | – | 5 mg/L (≈ 9.78 µM) | 5 mg/L (≈ 9.78 µM) | > 20 mg/L | – | 5 mg/L (≈ 9.78 µM) | 5 mg/L (≈ 9.78 µM) | 10 mg/L (≈ 19.6 µM)
CCc1cc(Nc2cc(=O)n(CCCCI)c(=O)[nH]2)ccc1C | > 20 mg/L | 0.14 µM | > 20 mg/L | > 20 mg/L | > 20 mg/L | > 20 mg/L | > 20 mg/L | – | –
CCc1cc(Nc2cc(=O)n(CCCCO)c(=O)[nH]2)ccc1C | – | 0.063 µM | – | 2.5 mg/L (≈ 7.88 µM) | > 20 mg/L | – | – | – | 2.5 mg/L (≈ 7.88 µM)
CCc1cc(Nc2cc(=O)n(CCCCOC)c(=O)[nH]2)ccc1C | – | 0.088 µM | – | – | > 20 mg/L | – | – | – | 2.5 mg/L (≈ 7.54 µM)
CCc1cc(Nc2cc(=O)n(CCCCN)c(=O)[nH]2)ccc1C.Cl | – | 0.062 µM | – | – | > 20 mg/L | – | – | – | –
CCc1cc(Nc2cc(=O)n(CCCCN3CCSCC3)c(=O)[nH]2)ccc1C | – | – | 5 mg/L (≈ 12.4 µM) | 5 mg/L (≈ 12.4 µM) | > 20 mg/L | 20 mg/L (≈ 49.7 µM) | – | 20 mg/L (≈ 49.7 µM) | 5 mg/L (≈ 12.4 µM)
COCCCCn1c(=O)cc(Nc2ccc(C)c(CS)c2)[nH]c1=O | > 20 mg/L | 0.18 µM | > 20 mg/L | > 20 mg/L | > 20 mg/L | > 20 mg/L | > 20 mg/L | – | –

— ChEMBL document CHEMBL1144871, “Synthesis of substituted 6-anilinouracils and their inhibition of DNA polymerase IIIC and Gram-positive bacterial growth” (J Med Chem, 2003)
